Laboratory results taken from ChEMBL document CHEMBL4382295, “Enhanced Tumor Selectivity of 5-Fluorouracil Using a Reactive Oxygen Species-Activated Prodrug Approach” (ACS Med Chem Lett, 2019).
Calls of active or inactive are those of the source. No cut-off for these calls is given here.

Tests used:
MCF7 [1] = experiment: Antiproliferative activity against human MCF7 cells assessed as reduction in cell viability at 1 to 100 uM after 48 to 72 hrs by CCK8 assay; type: functional, cell-based
Procedure, shortened: (§1)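 Breast cancer MCF7 cells and normal MEC1 cells treated at a range of concentrations, concentrations up to 100 μM. Cell viability then measured. Mean ± SD, n = 4.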

MCF7 [2] = experiment: Induction of DNA damage in human MCF7 cells assessed as increase in gammaH2AX level after 48 hrs by DAPI staining based immunofluorescence assay; type: functional, cell-based
Procedure, shortened: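 MCF7 cells treated 48 h at the indicated concentrations. γH2AX formation, a marker of DNA double-strand breaks, visualized by immunofluorescence.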

MCF7 [3] = experiment: Induction of apoptosis in human MCF7 cells assessed as increase in cleaved PARP1 level up to 100 uM after 48 hrs by Western blot analysis; type: functional, cell-based
Procedure, shortened: (§2)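 MCF7 cells treated 48 h at the indicated concentrations, with vehicle-treated cells as control. Lysates immunoblotted for PARP1 and caspase 3 and their cleaved forms (CL-PARP1, CL-caspase 3).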

MCF7 [4] = experiment: Induction of apoptosis in human MCF7 cells assessed as increase in cleaved caspase-3 level up to 100 uM after 48 hrs by Western blot analysis; type: functional, cell-based; procedure, shortened: as §2
[5] = Acute toxicity in C57BL/6J mouse assessed as death at 100 mg/kg, ip administered every other day for 12 days; type: organism-based; settings: in vivo, 288 h
[6] = Acute toxicity in C57BL/6J mouse assessed as decrease in body weight at 100 mg/kg, ip administered every other day for 12 days; type: organism-based; settings: in vivo, 288 h
NCI-H522 = experiment: Antiproliferative activity against human NCI-H522 cells assessed as growth inhibition at 50 uM after 48 hrs by sulforhodamine B assay relative to control; type: functional; settings: NCI-H522, 48 h, read-out: GI
Procedure, shortened: (§3)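 NCI cell-line screen (protocol per DTP/NCI). Cells exposed to a single concentration of 50 μM for 48 h, then percent growth inhibition determined.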

MDA-MB-435 = experiment: Antiproliferative activity against human MDA-MB-435 cells assessed as growth inhibition at 50 uM after 48 hrs by sulforhodamine B assay relative to control; type: functional; settings: MDA-MB-435, 48 h, read-out: GI; procedure, shortened: as §3
OVCAR-3 = experiment: Antiproliferative activity against human OVCAR3 cells assessed as growth inhibition at 50 uM after 48 hrs by sulforhodamine B assay relative to control; type: functional; settings: OVCAR-3, 48 h, read-out: GI; procedure, shortened: as §3
MCF7 [7] = experiment: Antiproliferative activity against human MCF7 cells assessed as growth inhibition at 50 uM after 48 hrs by sulforhodamine B assay relative to control; type: functional; settings: MCF7, 48 h, read-out: GI; procedure, shortened: as §3
MDA-MB-468 = experiment: Antiproliferative activity against human MDA-MB-468 cells assessed as growth inhibition at 50 uM after 48 hrs by sulforhodamine B assay relative to control; type: functional; settings: MDA-MB-468, 48 h, read-out: GI; procedure, shortened: as §3
[8] = Cytotoxicity against human MEC1 cells assessed as cell viability at 1 to 100 uM after 48 to 72 hrs by CCK8 assay relative to control; type: cell-based; settings: read-out: Activity; procedure, shortened: as §1
MCF7 [9] = experiment: Antiproliferative activity against human MCF7 cells assessed as reduction in cell viability at 50 to 100 uM after 48 hrs in presence of ROS scavenger NAC by MTT assay
[10] = Acute toxicity in C57BL/6J mouse assessed as death at 100 mg/kg, ip administered every other day for 15 days measured during compound dosing; type: organism-based; settings: in vivo, 360 h
Procedure, shortened: (§4)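 Wild-type male C57BL/6 mice, randomized into three groups of seven (21 total): vehicle (5% DMSO and 15% polyethylene glycol in saline) or 100 mg/kg test article. Dosed ip every other day for 15 days. Survival, body weight, eating, drinking and activity were recorded throughout treatment.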

[11] = Acute toxicity in C57BL/6J mouse assessed as abnormality in eating at 100 mg/kg, ip administered every other day for 15 days measured during compound dosing; type: organism-based; settings: in vivo, 360 h; procedure, shortened: as §4
[12] = Acute toxicity in C57BL/6J mouse assessed as abnormality in drinking at 100 mg/kg, ip administered every other day for 15 days measured during compound dosing; type: organism-based; settings: in vivo, 360 h; procedure, shortened: as §4
[13] = Acute toxicity in C57BL/6J mouse assessed as effect on normal activity at 100 mg/kg, ip administered every other day for 15 days measured during compound dosing; type: organism-based; settings: in vivo, 360 h; procedure, shortened: as §4
[14] = Acute toxicity in C57BL/6J mouse assessed as decrease in body weight at 100 mg/kg, ip administered every other day for 15 days measured during compound dosing; type: organism-based; settings: in vivo, 360 h; procedure, shortened: as §4

Compound	Activity (MCF7 [1])	Activity (MCF7 [2])	Activity (MCF7 [3])	Activity (MCF7 [4])	Activity [5]	Activity [6]	inhibition of growth at 50 µM (NCI-H522) [%]	inhibition of growth at 50 µM (MDA-MB-435) [%]	inhibition of growth at 50 µM (OVCAR-3) [%]	inhibition of growth at 50 µM (MCF7 [7]) [%]	inhibition of growth at 50 µM (MDA-MB-468) [%]	viability at up to 100 µM [8] [%]	Activity (MCF7 [9])	Activity [10]	Activity [11]	Activity [12]	Activity [13]	Activity [14]
O=c1[nH]c(=O)n(Cc2ccccc2)cc1F	inactive																	
O=c1[nH]cc(F)c(=O)[nH]1 [FLUOROURACIL]	Active	Active	Active	Active	Toxic	Toxic												
O=c1[nH]c(=O)n(Cc2ccc(B(O)O)cc2)cc1F	Active	Active	Active	Active			44	65	30	33	22	> 95	inactive					
CC1(C)OB(c2ccc(Cn3cc(F)c(=O)[nH]c3=O)cc2)OC1(C)C	Active	Active	Active	Active			90	96	95	81	87	> 95	inactive	Non-Toxic	Non-Toxic	Non-Toxic	Non-Toxic	Non-Toxic
